The record followed here is ChEMBL document CHEMBL4706631, “Potent and Selective Mitogen-Activated Protein Kinase Kinase 1/2 (MEK1/2) Heterobifunctional Small-molecule Degraders” (J Med Chem, 2020).

A short description of data set [1]: Drug level in Swiss albino mouse plasma at 50 mg/kg, ip administered as single dose and measured up to 8 hrs by LC-MS/MS analysis. Format: ADME, organism-based. The conditions noted are these: in vivo.
Data set [2] is described as follows: Toxicity in Swiss albino mouse assessed as effect on clinical signs at 50 mg/kg, ip administered as single dose and measured up to 8 hrs. Format: organism-based. The conditions noted are these: in vivo.
The subject of data set [3] is HT-29. Put plainly: Antiproliferative activity against human HT-29 cells at 0.00017 to 10 uM in presence of 400 nM ZSTK474 incubated for 3 days by WST-8 assay. Format: functional, cell-based. Conditions: dose 0.00017-10 µM, time 3.0 day. The procedure, abridged:
(§1)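 Cells grown in DMEM, RPMI-1640 or EMEM with 10% FBS and penicillin/streptomycin. They were exposed for 3 days to a dilution series of degrader combined with fixed PLX4032 (100 nM) or ZSTK474 (400 nM). Live-cell signal was read by WST-8. Triplicate points, mean ± SD of three independent experiments. Student's t-test per concentration versus DMSO.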
For orientation: Tetrazolium dyes change colour on reduction, which living cells bring about.

Data set [4] has as its system SK-MEL-28. The data set is described as follows: Inhibition of ERK phosphorylation in human SK-MEL-28 cells at 0.0001 to 3 uM incubated for 24 hrs by Western blot analysis. Format: cell-based. The conditions noted are these: dose 0.0001-3 µM.
In data set [5] the test system is HT-29. The data set is described as follows: Inhibition of ERK phosphorylation in human HT-29 cells pre-incubated with PD0325901 for 2 hrs followed by compound addition at 0.1 uM and further incubated for 8 hrs by Western blot analysis. In kind it is cell-based. A general note: In western blotting, separated proteins are transferred to a membrane and probed.
The test system of data set [6] is SK-MEL-28. The data set is described as follows: Antiproliferative activity against human SK-MEL-28 cells at 0.00017 to 10 uM in presence of 400 nM ZSTK474 incubated for 3 days by WST-8 assay. Conditions: dose 0.00017-10 µM, time 3.0 day. Format: functional, cell-based. The procedure, abridged: as §1
In data set [7] the test system is SU-DHL-1. The data set is described as follows: Inhibition of ERK phosphorylation in human SU-DHL-1 cells at 0.3 to 3 uM and incubated for 24 hrs by Western blot analysis. Format: cell-based. Conditions: dose 0.3-3 µM. The procedure, abridged: (§2)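 H3122 and SU-DHL-1 cells were treated with compounds, and MEK1/2, pMEK and pERK were assessed by Western blot of lysates.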

Data set [8] deals with HT-29. The data set is described as follows: Inhibition of ERK phosphorylation in human HT-29 cells incubated for 24 hrs by Western blot analysis. In kind it is cell-based.
Data set [9] concerns HT-29. Put plainly: Antiproliferative activity against human HT-29 cells at 0.00017 to 10 uM in presence of 100 nM PLX4032 incubated for 3 days by WST-8 assay. In kind it is functional, cell-based. Conditions: dose 0.00017-10 µM, time 3.0 day. The method in brief:
as §1

The nature of data set [10]: Toxicity in Swiss albino mouse assessed as induction of adverse events at 50 mg/kg, ip administered as single dose and measured up to 8 hrs. Format: organism-based. The conditions noted are these: in vivo.
Data set [11] concerns SK-MEL-28. The data set is described as follows: Antiproliferative activity against human SK-MEL-28 cells at 0.00017 to 10 uM in presence of 100 nM PLX4032 incubated for 3 days by WST-8 assay. The conditions noted are these: dose 0.00017-10 µM, time 3.0 day. In kind it is functional, cell-based. The procedure, abridged:
as §1

Data set [12] deals with HT-29. The data set is described as follows: Inhibition of ERK phosphorylation in human HT-29 cells pre-incubated for 2 hrs followed by compound addition at 0.1 uM and further incubated for 8 hrs by Western blot analysis.
Data set [13] in a line: Toxicity in Swiss albino mouse assessed as drug tolerability at 50 mg/kg, ip administered as single dose and measured up to 8 hrs. The conditions noted are these: in vivo. In kind it is organism-based.
For data set [14], the system named is NCI-H3122. The data set is described as follows: Antiproliferative activity against human NCI-H3122 cells at 0.014 to 3.33 uM incubated for 3 days by WST8 assay. In kind it is functional, cell-based. The conditions noted are these: dose 0.014-3.33 µM, time 3.0 day. The method in brief:
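NCI-H3122 cells were exposed to serial compound dilutions for 3 days, with WST-8 live-cell readout. Each concentration was run in triplicate. Student's t-test per concentration versus DMSO.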

In data set [15] the test system is HT-29. Put plainly: Inhibition of ERK phosphorylation in human HT-29 cells pre-incubated with VH032 for 2 hrs followed by compound addition at 0.1 uM and further incubated for 8 hrs by Western blot analysis. In kind it is cell-based.
Data set [16] has as its system HT-29. Put plainly: Inhibition of ERK phosphorylation in human HT-29 cells pre-incubated with MLN4924 for 2 hrs followed by compound addition at 0.1 uM and further incubated for 8 hrs by Western blot analysis. Format: cell-based.
Data set [17] deals with NCI-H3122. Put plainly: Inhibition of ERK phosphorylation in human NCI-H3122 cells at 0.3 to 3 uM and incubated for 24 hrs by Western blot analysis. In kind it is cell-based. The conditions noted are these: dose 0.3-3 µM. The procedure, abridged: as §2
The subject of data set [18] is HT-29. Put plainly: Inhibition of colony formation in human HT-29 cells at 10 to 100 nM incubated for 10 days by crystal violet staining based assay. Format: functional, cell-based. The conditions noted are these: dose 10-100 nM, time 10.0 day. The method in brief: (§3)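 HT-29 clonogenic assay: cells were exposed to compounds for 10 days, then fixed and stained with crystal violet. Two independent experiments.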

Data set [19] concerns HT-29. Put plainly: Inhibition of ERK phosphorylation in human HT-29 cells pre-incubated with MG-132 for 2 hrs followed by compound addition at 0.1 uM and further incubated for 8 hrs by Western blot analysis. In kind it is cell-based.
For data set [20], the system named is HT-29. The data set is described as follows: Inhibition of ERK phosphorylation in human HT-29 cells pre-incubated with POMA for 2 hrs followed by compound addition at 0.3 uM and further incubated for 8 hrs by Western blot analysis. Format: cell-based.
In data set [21] the test system is HT-29. Put plainly: Inhibition of ERK phosphorylation in human HT-29 cells at 0.3 uM and further incubated for 8 hrs by Western blot analysis.
For data set [22], the system named is HT-29. The data set is described as follows: Inhibition of ERK phosphorylation in human HT-29 cells pre-incubated with PD0325901 for 2 hrs followed by compound addition at 0.3 uM and further incubated for 8 hrs by Western blot analysis. In kind it is cell-based.
The subject of data set [23] is HT-29. The data set is described as follows: Inhibition of ERK phosphorylation in human HT-29 cells pre-incubated with MG132 for 2 hrs followed by compound addition at 0.3 uM and further incubated for 8 hrs by Western blot analysis. Format: cell-based.
Data set [24] concerns HT-29. The data set is described as follows: Inhibition of ERK phosphorylation in human HT-29 cells pre-incubated with MLN4924 for 2 hrs followed by compound addition at 0.3 uM and further incubated for 8 hrs by Western blot analysis. In kind it is cell-based.
Data set [25] concerns HT-29. Put plainly: Inhibition of colony formation in human HT-29 cells at 30 to 300 nM incubated for 10 days by crystal violet staining based assay. Format: functional, cell-based. Conditions: dose 30-300 nM, time 10.0 day. The procedure, abridged: as §3
For data set [26], the system named is HT-29. The data set is described as follows: Effect on global proteome expression in human HT-29 cells at 0.1 uM incubated for 8 hrs by mass spectrometry analysis based global proteome analysis. In kind it is functional, cell-based. The method in brief: (§4)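 HT-29 cells were treated 8 h (0.1% DMSO vehicle) and then lysed in 8 M urea/100 mM Tris pH 8.0 with sonication. Proteins were reduced with 5 mM DTT, alkylated with 15 mM IAA and digested overnight with trypsin (1:100). Peptides were analysed on a 130 min nanoLC gradient by Q Exactive HF-X data-dependent MS (top-20 HCD). Run in duplicate.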

Data set [27] relates to HT-29. Put plainly: Inhibition of ERK phosphorylation in human HT-29 cells at 0.3 to 3 uM incubated for 24 hrs by Western blot analysis. In kind it is cell-based. The conditions noted are these: dose 0.3-3 µM.
For data set [28], the system named is SU-DHL-1. The data set is described as follows: Antiproliferative activity against human SU-DHL-1 cells incubated for 3 days by WST8 assay. Format: functional. Conditions: SU-DHL-1, 72 h, time 3 day.
Data set [29] concerns HT-29. The data set is described as follows: Effect on global proteome expression in human HT-29 cells at 0.3 uM incubated for 8 hrs by mass spectrometry analysis based global proteome analysis. Format: functional, cell-based. The method in brief:
as §4

The subject of data set [30] is SK-MEL-28. The data set is described as follows: Antiproliferative activity against human SK-MEL-28 cells incubated for 3 days by WST8 assay. Format: functional. Conditions: SK-MEL-28, 72 h, time 3 day.
The subject of data set [31] is HT-29. The data set is described as follows: Antiproliferative activity against human HT-29 cells incubated for 3 days by WST8 assay. In kind it is functional. Conditions: HT-29, 72 h, time 3 day.

Activity calls are given as the source filed them. No cut-off for these calls is given here.

Consider `Cc1ncsc1-c1ccc([C@H](C)NC(=O)[C@@H]2C[C@@H](O)CN2C(=O)[C@@H](NC(=O)CCCCCCCCCCCNCCCCONC(=O)c2ccc(F)c(F)c2Nc2ccc(I)cc2F)C(C)(C)C)cc1`, for which the Drug uptake entry in data set [1] is “Active”. The Activity entry in data set [2], in data set [10] and in data set [13] was “Non-Toxic” in each case. The outcome in [3], in [6], in [9], in data set [11] and in data set [14] was Active. Also, the inhibition result in [4], in [5], in data set [7], in data set [17] and in data set [18] was “Active” throughout. Also, the inhibition result in [8] was “Dose-dependent effect”. Moreover, the inhibition result in data set [12], in data set [15], in data set [16] and in data set [19] was “inactive” in each case.

For `O=C1CCC(N2C(=O)c3ccc(NCCOCCOCCOCCOCCOCCNCCCONC(=O)c4ccc(F)c(F)c4Nc4ccc(I)cc4F)cc3C2=O)C(=O)N1` (stereo not drawn), the inhibition entry in data set [20], in [21], in data set [23] and in data set [24] was “inactive” throughout. Besides, in data set [8], the inhibition entry was “Dose-dependent effect”. Further, the inhibition entry in [22] and in data set [25] was “Active” each time.

`Cc1ncsc1-c1ccc([C@H](C)NC(=O)[C@H]2C[C@H](O)CN2C(=O)[C@@H](NC(=O)CCCCCCCCCCCNCCCCONC(=O)c2ccc(F)c(F)c2Nc2ccc(I)cc2F)C(C)(C)C)cc1`: the result in [26] and in [14] was inactive. Also, the inhibition entry in data set [7], in data set [17], in [27] and in data set [18] was “inactive” in each case.

As to `Cc1ncsc1-c1ccc([C@H](C)NC(=O)[C@@H]2C[C@@H](O)CN2C(=O)[C@@H](NC(=O)COCCOCCOCCNC(=O)CCc2ccc(S(=O)(=O)Nc3cc(C)c(=O)n(C)c3Nc3ccc(I)cc3F)cc2)C(C)(C)C)cc1`, the GI50 (commonly the concentration at which growth is held to half of that of the control) in data set [28] amounted to 2400 nM.

For the molecule `Cc1ncsc1-c1ccc([C@H](C)NC(=O)[C@@H]2C[C@@H](O)CN2C(=O)[C@@H](NC(=O)CCCCCCCCCCN(C)CCCONC(=O)c2ccc(F)c(F)c2Nc2ccc(I)cc2F)C(C)(C)C)cc1`, the Drug uptake entry in data set [1] is “Active”. In addition, the Activity result in data set [2], in data set [10] and in data set [13] was “Non-Toxic” each time. Moreover, the inhibition entry in [4], in data set [5], in data set [7], in [17] and in data set [18] was “Active” in each case. Also, in data set [8], the inhibition result was “Dose-dependent effect”. Besides, the inhibition result in [12], in [15], in data set [16] and in [19] was “inactive” throughout. For the same molecule, the result in [14] was Active.

`CN1C(=O)CCC(N2C(=O)c3ccc(NCCOCCOCCOCCOCCOCCNCCCONC(=O)c4ccc(F)c(F)c4Nc4ccc(I)cc4F)cc3C2=O)C1=O` (stereo not drawn): the result in data set [29] was inactive. Further, the inhibition result in data set [27] and in data set [25] was “inactive” throughout.

In the case of `Cc1ncsc1-c1ccc([C@H](C)NC(=O)[C@@H]2C[C@@H](O)CN2C(=O)[C@@H](NC(=O)CCCCCCCCCCNCCCONC(=O)c2ccc(F)c(F)c2Nc2ccc(I)cc2F)C(C)(C)C)cc1`, the results for the GI50 in [30] and in [31] were 83 nM and 130 nM, respectively.
